Assay outcomes as filed in PubChem BioAssay.
Dyrk1A ADPGlo = blocks rat Dyrk1A kinase activity; ADP-Glo luminescence, NFATc1 peptide; inhibition, % at 12.5 µM; 310,000 tested, 0.43% active; in the data active = inhibition above about 50%;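 also: plate controls were vehicle with enzyme for no effect and no enzyme for full effect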
GSK3A inh = inhibitors of human GSK-3 alpha kinase | ADP-Glo luminescence, 60 min | inhibition, % at 10 µM | 320,000 tested, 0.1% active;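 active = more than half of replicates show inhibition above 20%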;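 also: GST-tagged GSK-3 alpha with peptide substrate and 25 µM ATP; 0% = DMSO neutral wells and 100% = GW8510 positive control wells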
GSK3B inh = blocks human GSK3beta kinase activity; AID 2097; activity score (negative = inhibition), % at 10 µM; GST-GSK3beta kinase, ADP-Glo luminescence, 60 min; stronger effect = lower value; 300,000 tested, 0.038% active;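 active = more than half of replicate wells score below -50%, meaning over 50% inhibition versus plate controls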;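 also: 0% = median DMSO wells and -100% = median GW8510 positive control wells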
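Test system: GST-tagged human GSK3beta kinase, cell-free; evaluation: activity score scaled between in-plate DMSO and GW8510 controls; measured by: ADP-Glo luminescence; incubation: 60 min reaction, RT; benchmarks: DMSO and 20 µM GW8510; reagent: peptide substrate plus 25 µM ATP (final); medium: Tris/MgCl2 kinase buffer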
STK33 inh = human STK33 kinase inhibition; Q9BYT3; purified STK33, MBP phosphorylation, ADP-Glo luminescence; inhibition, % at 10 µM; 320,000 tested, 0.073% active;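 active = inhibition at or above 25%, using the most active replicate where run in duplicate; inactive = inhibition below 25%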
Target sequence (Q9BYT3 whole entry, looked up): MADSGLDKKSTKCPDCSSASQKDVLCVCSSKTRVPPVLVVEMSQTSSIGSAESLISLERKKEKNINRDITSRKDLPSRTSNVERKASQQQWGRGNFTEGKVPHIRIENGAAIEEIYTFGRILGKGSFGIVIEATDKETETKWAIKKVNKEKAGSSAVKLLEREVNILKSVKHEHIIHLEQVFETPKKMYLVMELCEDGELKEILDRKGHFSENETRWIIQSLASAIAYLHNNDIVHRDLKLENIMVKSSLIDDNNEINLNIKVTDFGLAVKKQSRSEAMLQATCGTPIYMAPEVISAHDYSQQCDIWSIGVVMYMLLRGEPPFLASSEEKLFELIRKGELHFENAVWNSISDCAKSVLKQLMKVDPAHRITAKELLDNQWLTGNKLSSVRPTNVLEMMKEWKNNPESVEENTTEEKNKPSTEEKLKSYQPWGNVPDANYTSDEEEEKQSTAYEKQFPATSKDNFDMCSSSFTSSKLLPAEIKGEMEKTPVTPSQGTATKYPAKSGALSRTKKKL
Dyrk1A artifact = counter-screen for Dyrk1A inhibitors: ADP-Glo luciferase artifacts. shares compounds with Dyrk1A ADPGlo. ADP-Glo luciferase artifact assay, no Dyrk1A, luminescence. AC50, µM (titrated, usually from 12 µM), for inactives: top-dose activity change, negative = inhibition. 1,300 tested, under 10 active;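 active = fitted half-maximal dose AC50 no more than ten times the top valid tested dose, with luminescence dropping as dose rises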
An asterisk follows results filed as active; x = no result given. Only a selection was taken, and hits are over-represented in it overall.

SMILES | Dyrk1A ADPGlo | GSK3A inh | GSK3B inh | STK33 inh | Dyrk1A artifact
COc1ccc(/C=C2\SC(=O)NC2=S)cc1OC | 58* | x | 0 | x | 8%
CC(/C=C/c1ccccc1)=N/O | 1 | 5 | 0 | 0 | x
CCn1c2ccccc2c2cc(/C=N/n3cnnc3)ccc21 | 4 | 0 | -2 | 3 | x
Cc1nnsc1C(=O)N/N=C/c1c(F)cccc1Cl | -13 | -2 | 2 | -1 | x
CCOC(=O)c1ccc(NC(=S)Nc2ccc(Br)cc2N)cc1 | 63* | -1 | 6 | -1 | 8%
CC(C)S(=O)(=O)C1=NSC2=NC(=O)/C(=C\c3ccc(-c4ccccc4)o3)C(=N)N21 | 47 | 7 | 5 | 15 | x
CCOc1ccc(C(=O)NCC(=O)OCCN2C(=O)c3ccccc3C2=O)cc1OCC | 1 | -1 | x | 0 | x
O=C1CCCC2=C1Sc1ccc(Cl)cc1N2 | 54* | 8 | -5 | -1 | 9%
O=C(N/N=C/c1c[nH]c2ccccc12)c1sc2ccccc2c1Cl | 18 | -1 | 3 | -2 | x
Cc1ccc2c(C(=O)CN3CCN(C(=O)c4ccco4)CC3)c(C)[nH]c2c1 | -4 | -1 | -22 | -1 | x
COc1ccc2c3c(ccc2c1)C(=O)/C(=C/O)CC3 | 63* | x | x | x | 9%
O=[N+]([O-])c1cc(/C=N/O)ccc1N1CCCC1 | 50* | x | -52* | 13 | 9%
CCCn1cnc2scc(-c3ccc(OC)cc3)c2c1=O | 60* | 9 | -3 | 2 | 3%
O=C(COc1ncnc2ccccc12)Nc1ccccc1[N+](=O)[O-] | x | -3 | 1 | 0 | x
COc1ccc(NC(=O)COC(=O)c2ccc(S(=O)(=O)N(C)c3ccccc3OC)cc2)cc1 | -1 | x | x | x | x
O=C1CSC(c2ccccn2)N1c1ccc(F)cc1F (configuration not stated) | x | -1 | 3 | 0 | x
COc1cc(/C=N/n2c(-c3cc(C)[nH]n3)n[nH]c2=S)cc(OC)c1OC | -8 | 8 | -3 | 0 | x
O=C(O)COc1ccc(/C=C/c2nc3ccc([N+](=O)[O-])cc3s2)cc1 | 87* | -2 | 0 | 21 | 8%
Cc1cccc(OCC(=O)Nc2nc3ccc([N+](=O)[O-])cc3s2)c1 | 64* | -3 | -3 | 1 | 6%
O=C(COC(=O)CCc1ccc(S(=O)(=O)N2CCOCC2)cc1)Nc1ccc(Cl)cn1 | 6 | 20 | -18 | -3 | x
CCn1cc(S(=O)(=O)c2ccc(C)cc2)c(=O)c2cc(OC)ccc21 | 0 | 0 | 3 | 3 | x
Cc1nc2c(ccc3nc(NC(=O)Cc4ccccc4)sc32)s1 | 68* | 5 | -7 | 15 | 6%
O=C(Nc1ccc(Cl)cc1)c1csc(-c2ccncc2)n1 | 51* | -1 | -4 | 2 | 11%
CCOC(=O)N1CCN(CC(O)COc2ccccc2[N+](=O)[O-])CC1 (configuration not stated) | 4 | -2 | 7 | 0 | x
COc1ccc2cc(C(=O)N/N=C/c3cc(OC)c(OC)c(OC)c3)[nH]c2c1 | 54* | 3 | -1 | 0 | 9%
SMILES | Dyrk1A ADPGlo | GSK3A inh | GSK3B inh | STK33 inh | Dyrk1A artifact
N#CCSc1nc(Nc2ccc3c(c2)OCO3)c2ccccc2n1 | 60* | -1 | 1 | 0 | 7%
CCOC(=O)n1c(=O)n(Cc2ccccc2C)c2ccccc21 | 0 | 0 | -1 | -1 | x
COC(=O)C1=C(C)N(CCCC(=O)O)C(=O)NC1c1ccc(Cl)cc1 (configuration not stated) | 56* | -2 | 1 | 0 | 7%
Cc1sc(NC(=O)c2ccco2)nc1-c1ccccc1 | 52* | -3 | 4 | 3 | 10%
COc1ccc2c3c([nH]c2c1)C(C)N(CCC(=O)NN)CC3 (configuration not stated) | 74* | 0 | 4 | 2 | 10%
Cc1ccc(NCCN(C)C)c2c(=O)c3cc(O)ccc3sc12 | 42 | x | x | x | x
CC1CCC(NC(=O)c2cc(S(=O)(=O)N3CCCCC3)c[nH]2)CC1 (configuration not stated) | 57* | 1 | 4 | -2 | 8%
COCCNC(=O)c1cc2cc3ccc(OC)cc3nc2o1 | 58* | 0 | 1 | 1 | 10%
O=C(c1cc(-c2ccc(Cl)cc2)n[nH]1)N1CCc2ccccc2C1 | x | x | 0 | -2 | x
O=C(Cn1c(-c2cncs2)nc2ccccc21)NCc1ccccc1 | 60* | 0 | -3 | -1 | 10%
S=C(Nc1cccnc1)Nc1cccc2cnccc12 | 60* | 59* | -3 | 27* | 9%
C=CCSc1nc(NC)c2sccc2n1 | 58* | 8 | 1 | 2 | 3%
Cc1cc(C)c(NC(=O)C2=COCCO2)c(C)c1 | 7 | -2 | 5 | -2 | x
Cc1ccc2nc(NC(=O)CCCC(=O)O)sc2c1 | 62* | 1 | -3 | -1 | 9%
CN(C)CCNC(=S)Nc1cccc(Cl)c1 | -2 | -1 | 1 | 0 | x
CCOc1ccc(OCCn2c(S(=O)(=O)O)nc3c(N)ncnc32)cc1 | -2 | -1 | 0 | 0 | x
O=C(Nc1ccccc1Cl)c1csc(-c2cccnc2)n1 | 75* | 4 | -2 | 8 | 11%
COc1ccc2c(c1)-c1nc(NC(=O)c3ccco3)sc1CC2 | 35 | -1 | 2 | 1 | x
CC[C@@H](C)[C@H](CNC)NC[C@@H](Cc1cccc2ccccc12)NCCc1cccc(C(F)(F)F)c1 | 55* | 17 | -5 | 0 | 4%
COCCCN(C(C)=O)c1nc(-c2ccc(OC)cc2)cs1 | 76* | 0 | -4 | -1 | 7%
CC(=O)c1nc2ccccc2n1S(=O)(=O)c1ccc(C)cc1 | -1 | x | -2 | 1 | x
COc1ccc(C=C2SC(=S)NC2=O)cc1 | 76* | x | x | x | 5%
CCn1c(SCC(=O)Nc2nccc(C)n2)nc2ccccc21 | -12 | 2 | -3 | -1 | x
O=C(NN1C(=O)/C(=C\c2ccc(O)c([N+](=O)[O-])c2)SC1=S)c1ccccc1Cl | 79* | -5 | 6 | 0 | 5%
O=C(CN1CCOCC1)Nc1nc2ccc([N+](=O)[O-])cc2s1 | 81* | 1 | -1 | 7 | 9%
SMILES | Dyrk1A ADPGlo | GSK3A inh | GSK3B inh | STK33 inh | Dyrk1A artifact
O=C(/C=C/c1ccccc1)Nc1nc(-c2ccncc2)cs1 | 72* | -9 | x | -1 | 8%
OC1CCN(c2ncnc3nc[nH]c23)CC1 | 13 | 23 | 2 | 4 | x
CCCCCCCCN1[C@@H](CC(C)=O)c2cc(C(F)(F)F)ccc2S1(=O)=O | 5 | -2 | 3 | 0 | x
Oc1ccc(/C=N/NC(=S)Nc2cccnc2)cc1 | 5 | 8 | -2 | 3 | x
CCn1c2ccccc2c2nc3cc(C(=O)O)ccc3nc21 | 62* | x | x | x | 10%
O=C(CN(Cc1ccc(F)cc1)C(=O)CNS(=O)(=O)c1ccccc1)NCc1ccco1 | 0 | -1 | 5 | 0 | x
NC(=O)c1c(NC(=O)C(=O)N2CCOCC2)sc2c1CCC2 | 2 | 3 | 4 | 0 | x
Cc1ccc(-c2nn(-c3ccccc3)cc2/C=N/NS(=O)(=O)c2ccccc2)cc1 | -4 | -2 | 2 | -1 | x
COc1ccc(N2C(=O)C3CCCN3C2c2cc(OC)c(OC)c(OC)c2)cc1 (configuration not stated) | 62* | x | 1 | 1 | 9%
COc1ccc2nc3c(cc2c1)c(NC(=O)C1CCCO1)nn3CC(C)C (configuration not stated) | 79* | 99* | -88* | 1 | 10%
NC(=O)N/N=C1\c2ccccc2-c2c(C(N)=O)cccc21 | 51* | 5 | 2 | 8 | 10%
COc1ccc2c(Cl)c(C(=O)N/N=C3\CCCC(=O)C3)sc2c1 | 81* | 4 | 1 | 1 | 11%
CCc1ccc(OCCCCN(C)Cc2ccccc2)cc1 | x | -3 | -3 | -4 | x
